The values that follow come from ChEMBL document CHEMBL1275561, “In vitro activities of doripenem, a new broad-spectrum carbapenem, against recently collected clinical anaerobic isolates, with emphasis on the Bacteroides fragilis group” (2008).

What all share (type): functional
The subject of one experiment is Bacteroides caccae. As to the kind of experiment: Antimicrobial activity against Bacteroides caccae assessed as resistant isolates by agar dilution method. An outline of the steps:
(§1)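 CLSI agar dilution on enriched brucella agar (5% lysed defibrinated sheep blood, 1 μg/ml vitamin K1), plates made on test day. Log-phase inocula adjusted to 0.5 McFarland; about 10^5 CFU/spot by Steers replicator. Incubated anaerobically at 37°C for 48 h. MIC was the lowest concentration giving a marked change in growth versus the drug-free control plate. Resistance rates used CLSI anaerobe breakpoints. Controls were B. fragilis ATCC 25285 and B. thetaiotaomicron ATCC 29741.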

Experiment [1] concerns Parabacteroides distasonis. Briefly: Antimicrobial activity against Bacteroides distasonis assessed as resistant isolates by agar dilution method. An outline of the steps:
as §1

A further experiment concerns Bacteroides fragilis. As to the kind of experiment: Antimicrobial activity against Bacteroides fragilis assessed as resistant isolates by agar dilution method. Put shortly:
as §1

The test system of another experiment is Bacteroides ovatus. Briefly: Antimicrobial activity against Bacteroides ovatus assessed as resistant isolates by agar dilution method. An outline of the steps: as §1
Experiment [2] has as its system Bacteroides thetaiotaomicron. Briefly: Antimicrobial activity against Bacteroides thetaiotaomicron assessed as resistant isolates by agar dilution method. An outline of the steps:
as §1

The next experiment relates to Bacteroides uniformis. As to the kind of experiment: Antimicrobial activity against Bacteroides uniformis assessed as resistant isolates by agar dilution method. Put shortly: as §1
A further experiment relates to Phocaeicola vulgatus. Briefly: Antimicrobial activity against Bacteroides vulgatus assessed as resistant isolates by agar dilution method. An outline of the steps:
as §1

The subject of the next experiment is Bacteroides eggerthii. Briefly: Antimicrobial activity against Bacteroides eggerthii assessed as resistant isolates by agar dilution method. An outline of the steps:
as §1

For another experiment, the system named is Parabacteroides merdae. Briefly: Antimicrobial activity against Bacteroides merdae assessed as resistant isolates by agar dilution method. Put shortly: as §1
In a further experiment the test system is Bacteroides nordii. Briefly: Antimicrobial activity against Bacteroides nordii assessed as resistant isolates by agar dilution method. An outline of the steps: as §1
The next experiment deals with Clostridioides difficile. As to the kind of experiment: Antimicrobial activity against Clostridium difficile by agar dilution method in presence of beta-lactamase inhibitor Sulbactam. Put shortly:
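MICs by CLSI agar dilution on enriched brucella agar (5% lysed defibrinated sheep blood, 1 μg/ml vitamin K1). Log-phase inoculum at 0.5 McFarland, about 10^5 CFU/spot by replicator. Plates held anaerobically at 37°C for 48 h. Endpoint was the lowest concentration giving a marked change in growth against the control plate. Eubacterium lentum ATCC 43055 was the control.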

The test system of another experiment is [Clostridium] innocuum. Briefly: Antimicrobial activity against Clostridium innocuum assessed as resistant isolates by agar dilution method. The note with it: pooled result: one value given for 4 cell lines, strains, targets or settings.
Experiment [3] deals with Finegoldia magna. Briefly: Antimicrobial activity against Finegoldia magna by agar dilution method in presence of beta-lactamase inhibitor Sulbactam. Put shortly: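 Gram-positive anaerobes were tested by CLSI agar dilution on brucella agar enriched with 5% lysed defibrinated sheep blood and 1 μg/ml vitamin K1. Inoculum was log-phase growth at 0.5 McFarland, about 10^5 CFU/spot by replicator. Incubation was anaerobic, 37°C, 48 h. MIC was the lowest concentration with a marked growth change versus the drug-free plate. Eubacterium lentum ATCC 43055 was the control, and tests were repeated if it fell outside the CLSI range.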

Experiment [4] deals with Finegoldia magna. Briefly: Antimicrobial activity against Finegoldia magna assessed as resistant isolates by agar dilution method. An outline of the steps:
(§2)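 Agar dilution following CLSI on brucella agar with 5% lysed defibrinated sheep blood and 1 μg/ml vitamin K1, plates made on test day. Log-phase cells at 0.5 McFarland, about 10^5 CFU/spot by Steers replicator, 48 h anaerobic at 37°C. MIC read as the lowest concentration causing a marked growth change versus control. Resistance counted by CLSI anaerobe breakpoints. Eubacterium lentum ATCC 43055 served as control.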

The subject of experiment [5] is Peptoniphilus asaccharolyticus. As to the kind of experiment: Antimicrobial activity against Peptoniphilus asaccharolyticus assessed as resistant isolates by agar dilution method. The note with it: pooled result: one value given for 4 cell lines, strains, targets or settings. An outline of the steps:
as §2

In experiment [6] the test system is Cutibacterium acnes. Briefly: Antimicrobial activity against Propionibacterium acnes by agar dilution method in presence of beta-lactamase inhibitor Sulbactam. Put shortly:
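Log-phase isolates were adjusted to 0.5 McFarland, and about 10^5 CFU/spot was delivered by Steers replicator. Plates were incubated anaerobically at 37°C for 48 h. MIC was the lowest concentration giving a marked growth change versus the control plate. Eubacterium lentum ATCC 43055 was the QC strain, with repeats when out of range.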

Experiment [7] deals with Cutibacterium acnes. As to the kind of experiment: Antimicrobial activity against Propionibacterium acnes assessed as resistant isolates by agar dilution method. An outline of the steps:
as §2

The test system of another experiment is Propionibacterium. Briefly: Antimicrobial activity against Propionibacterium sp. assessed as resistant isolates by agar dilution method. An outline of the steps:
as §2

SMILES strings stand for the structures. Values joined by “and” are separate entries in the source; they are usually repeats but may differ in a detail not shown here. Equal values may be shown once.

Turning to `CC1(C)S[C@@H]2[C@H](NC(=O)[C@H](N)c3ccccc3)C(=O)N2[C@H]1C(=O)O` [AMPICILLIN], the Activity in the experiment on Bacteroides caccae was 0%; in experiment [1] it was 6.7%; with Bacteroides fragilis, 4.5%; with Bacteroides ovatus, 11.4%; in experiment [2], 3.8%; in the experiment on Bacteroides uniformis it was 0%. Also, the Activity with Phocaeicola vulgatus is given as 0%; in the experiment with Bacteroides eggerthii, 0%; with Parabacteroides merdae, 0%; in the experiment on Bacteroides nordii it was 0%; in experiment [Clostridium] innocuum, 5.6%; with Finegoldia magna [4] it was 0%. The Activity (in experiment [5]; in the experiment on Cutibacterium acnes [7]; with Propionibacterium) was 0% in each case. The MIC with Clostridioides difficile was 4 µg/mL; in the experiment with Finegoldia magna [3] it was 2 µg/mL; in the experiment with Finegoldia magna [3] (Finegoldia magna, read-out: MIC), 2 µg/mL; in the experiment on Cutibacterium acnes [6], 0.25 µg/mL and 0.5 µg/mL; in the experiment on Cutibacterium acnes [6] (Cutibacterium acnes, read-out: MIC) it was 0.25 µg/mL.
